FID counter = counter-screen for HCV NS3 helicase inhibitors: DNA intercalator displacement; DNA fluorescent intercalator displacement, fluorescence; inhibition, % at 7.9 µM; 290,000 tested, 0.17% active; AID 1845; in the data active = inhibition above about 37%;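 note: 0% = vehicle and 100% = reference compound; higher means more ethidium bromide displaced from hairpin DNA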
VIM-2 inhibitor = inhibitors of Pseudomonas aeruginosa VIM-2 metallo-beta-lactamase; inhibition, % at 5.6 µM; 290,000 tested, 0.89% active; AID 1527; purified VIM-2, nitrocefin hydrolysis, epi-absorbance fluorescence;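 active = inhibition above the mean of all tested compounds plus 3 SD, cutoff set per screening run, cut at about 7.5% in these data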;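 note: red hydrolysis product quenches plate fluorescence so inhibitors raise well fluorescence; 0% = enzyme with DMSO and 100% = DMSO without enzyme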
NS3 helicase inh = blocks Hepatitis C virus NS3 helicase unwinding; NS3 helicase DNA unwinding, Cy5 molecular beacon fluorescence; inhibition, % at 10.9 µM; 290,000 tested, 0.56% active; AID 1800;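 active = inhibition above the mean of all tested compounds plus 3 SD, set per campaign, cut at about 35% in these data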;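 note: 0% = DMSO wells and 100% = thioflavine S control wells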
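System: Hepatitis C virus NS3 helicase domain fragment enzyme | Reagent: Annealed dual-labelled DNA beacon duplex, ATP-started | Compound dosing: 10.9 µM single point, 0.8% DMSO | Incubation: 1 h reaction at 25 °C, ATP-initiated | Technique: Cy5 fluorescence | Evaluation: Percent inhibition from t60/t0 fluorescence ratio | Benchmarks: Low DMSO, high thioflavine S at 110 µM | Replication: Singlicate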
IMP-1 inh-1 = blocks Pseudomonas aeruginosa IMP-1 metallo-beta-lactamase; purified IMP-1, nitrocefin hydrolysis, epi-absorbance fluorescence; inhibition, % at 5.6 µM; 290,000 tested, 0.45% active; AID 1556;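 active = inhibition above the mean plus 3 SD of all compounds in the same screening run, cut at about 4.5% in these data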;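 note: 0% = IMP-1 with DMSO and 100% = DMSO wells lacking enzyme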
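System: Purified IMP-1 | Read-out basis: Percent enzyme inhibition | Controls: IMP-1 with DMSO as 0%, enzyme-free DMSO as 100% | Replicates: One well per compound | Doses: 5.6 µM nominal single concentration | Detection: Epi-absorbance fluorescence, 480 nm excitation, 530 nm emission | Incubation: 25 °C, 15 min preincubation, 25 min reaction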
UBC9 SUMO inh = SUMOylation inhibition; 290,000 tested, 0.36% active; inhibition, % at 35 µM; P63279; HTRF SUMOylation assay, SAE1/SAE2 + UBC9, in vitro; in the data active = inhibition above about 50%, passing the limit was not always enough
Target sequence (P63279 whole entry, looked up): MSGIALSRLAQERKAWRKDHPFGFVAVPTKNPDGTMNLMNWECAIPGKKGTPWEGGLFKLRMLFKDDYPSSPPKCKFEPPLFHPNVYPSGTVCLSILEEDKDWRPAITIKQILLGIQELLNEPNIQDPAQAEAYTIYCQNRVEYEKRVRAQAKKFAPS
IMP-1 inh-2 = IMP-1 inhibition, counter-screen for VIM-2 inhibitors | shares compounds with VIM-2 inhibitor | purified IMP-1, nitrocefin hydrolysis, epi-absorbance fluorescence | inhibition, % at 5.6 µM | 1,300 tested, under 10 active; call rule not given here;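 note: 0% = enzyme with vehicle and 100% = vehicle without enzyme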
VIM-2 FRET inh = VIM-2 FRET inhibition, artifact counter-screen; shares compounds with VIM-2 inhibitor; purified VIM-2, CCF2 FRET substrate hydrolysis; inhibition, % at 5.6 µM; 1,300 tested, 23% active;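 active = inhibition above the mean of all tested compounds plus 3 SD, cut at about 19% in these data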;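 note: 0% = VIM-2 plus DMSO and 100% = no enzyme wells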
TEM-1 inh = TEM-1 inhibition, counter-screen for VIM-2 inhibitors; shares compounds with VIM-2 inhibitor; Purified TEM-1, nitrocefin hydrolysis, epi-absorbance fluorescence; inhibition, % at 5.6 µM; 1,300 tested, 3% active;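 active = inhibition above that campaign's mean inhibition plus 3 SD, cut at about 0.46% in these data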;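 note: 0% = TEM-1 with DMSO and 100% = TEM-1 with 100 µM potassium clavulanate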
Target sequence (P62593 whole entry, looked up): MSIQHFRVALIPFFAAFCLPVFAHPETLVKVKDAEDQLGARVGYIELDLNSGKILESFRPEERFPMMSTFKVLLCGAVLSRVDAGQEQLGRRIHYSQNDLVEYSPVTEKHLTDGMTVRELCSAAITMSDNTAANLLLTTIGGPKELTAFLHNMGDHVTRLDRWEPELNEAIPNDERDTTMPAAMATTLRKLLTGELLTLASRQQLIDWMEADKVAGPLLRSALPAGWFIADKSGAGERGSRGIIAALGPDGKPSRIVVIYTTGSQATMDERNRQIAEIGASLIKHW
VIM-2 confirm 2 = confirmation of P. aeruginosa VIM-2 metallo-beta-lactamase inhibitors. shares compounds with VIM-2 inhibitor. purified VIM-2, nitrocefin hydrolysis, epi-absorbance. inhibition, % at 5.6 µM. 1,300 tested, 96% active;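 active = inhibition of the VIM-2 beta-lactamase enzyme above about 11% from the earlier first-round screen, limit read from the data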;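 note: 0% = VIM-2 with DMSO and 100% = buffer wells without enzyme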
Numbers without * were called inactive; . = no result shown. This is a sample that favours compounds with a hit; in the whole collection about 2.1% have one here.

SMILES	FID counter	VIM-2 inhibitor	NS3 helicase inh	IMP-1 inh-1	UBC9 SUMO inh	IMP-1 inh-2	VIM-2 FRET inh	TEM-1 inh	VIM-2 confirm 2
CNC(=S)N1CCN=C1Nc1nc(C)cc(C)n1	-3	1	-30	-3	-4	.	.	.	.
CCOC(=O)c1c(C)[nH]c(C=C2C(=O)CCCC2=O)c1O	-1	0	2	-3	27	.	.	.	.
CNC(C)C#Cc1ccc2c(=O)c3c(OC)cccc3oc2c1 (stereo not given)	-10	14*	-27	1	28	-2	1	-5	31*
O=C(CN1C(=O)/C(=C\c2ccccc2Cl)Sc2ccccc21)NCCCN1CCOCC1	25	-1	-33	0	9	.	.	.	.
CC1(C)Cc2c(sc(NC(=O)c3ccc(S(=O)(=O)N4CCCC4)cc3)c2C#N)C(C)(C)N1	10	-1	-10	-2	-13	.	.	.	.
CN1CCN(c2ccc(NC(=O)c3ccc4c(c3)OCO4)cc2)CC1	7	18*	2	-4	6	-4	0	-7	31*
Cc1ccc2nc3c(cc(C(=O)NC4CCCC4)c(=N)n3CCCn3ccnc3)c(=O)n2c1	15	29*	10	0	19	-4	-17	-5	68*
O=C(COc1ccc2c3c(c(=O)oc2c1)CCC3)Nc1ccc(CN2CCOCC2)cc1	15	18*	-36	-4	6	-3	0	-6	27*
Cc1cc(-c2ccc(/C=N/n3cnnc3)o2)c(C)c([N+](=O)[O-])c1	-2	87*	12	-2	7	-3	5	-8	91*
Cc1c(NC(=O)c2cnc(Cl)c(Cl)c2)c(=O)n(-c2ccccc2)n1C	-6	-1	13	0	1	.	.	.	.
O=C(O)CN1C(=O)/C(=C/c2ccccc2Cl)Oc2ccccc21	-15	0	26	0	30	.	.	.	.
CCSS(=O)(=O)c1cccc2cccnc12	5	23*	-3	-2	9	-4	-7	-4	29*
CCCc1nn(C)c2c(=O)[nH]c(-c3cc(S(=O)(=O)N4CCN(C)CC4)ccc3OCC)nc12	16	17*	-50	-2	4	-3	4	-7	26*
CC(C)(C)c1nnc2cccc(Cl)n12	-3	-3	8	-1	6	.	.	.	.
Cn1cc(Cl)c(-c2n[nH]c(=S)n2-c2ccccc2)n1	-5	14*	-8	-3	1	-4	42*	-7	25*
CCN1CCN(C(=O)C2CCC(=O)N(Cc3cccc(C(F)(F)F)c3)C2)CC1 (stereo not given)	-1	27*	0	-1	17	-4	-1	-6	2
O=C(O)c1cccnc1SCc1ccc([N+](=O)[O-])cc1	-3	0	3	-2	11	.	.	.	.
CSc1ncccc1C(=O)NCCc1ccc(S(N)(=O)=O)cc1	0	-2	-1	-2	-2	.	.	.	.
CCn1c(SCC(N)=O)nnc1-c1cc2c(C)nn(-c3ccccc3)c2s1	-25	15*	8	-5	5	-3	9	-6	27*
CCOc1ccc(Nc2cc(C)nc(-n3nc(C)cc3C)n2)cc1	-22	17*	-1	-5	5	-4	-64	-7	43*
COc1ccccc1Nc1c2ccccc2nc2ccccc12	20	24*	2	0	-24	-2	-3	-4	36*
COc1ccc(O)c(/C=N/NC(=S)NCCc2ccccc2)c1	-16	-2	29	-4	15	.	.	.	.
O=C(NCc1nnc2c3ccccc3c(-c3ccccc3)nn12)c1ccc(Cl)cc1	-3	0	-19	-4	-17	.	.	.	.
CC1CCCCN1S(=O)(=O)c1ccc(C(=O)Nc2nnc(C3=COCCO3)o2)cc1 (stereo not given)	-66	-7	11	-5	11	.	.	.	.
CCN1CCN(c2ccc(NC(=O)c3ccc(Br)o3)cc2)CC1	3	15*	1	-1	-2	-3	-2	-4	24*
SMILES	FID counter	VIM-2 inhibitor	NS3 helicase inh	IMP-1 inh-1	UBC9 SUMO inh	IMP-1 inh-2	VIM-2 FRET inh	TEM-1 inh	VIM-2 confirm 2
CCCC[n+]1ccn(-c2nc3ccccc3nc2[N-]S(=O)(=O)c2cccs2)c1	31	19*	26	-5	12	-3	10	-6	21*
CCC(=O)NC(=S)Nc1ccc(S(=O)(=O)N2CCN(C)CC2)cc1	-3	3	2	-1	6	.	.	.	.
CN(C(=S)NC(=O)c1ccc(Br)o1)c1ccccc1	0	-5	-3	-1	9	.	.	.	.
Cn1c(=O)n(C)c2cc([N+](=O)[O-])c(N3CCN(CCO)CC3)cc21	4	0	-5	-1	27	.	.	.	.
c1ccc2c(c1)oc1c(Nc3ccc(CN4CCOCC4)cc3)ncnc12	5	15*	-16	-1	34	-3	-1	-7	25*
Cn1nc(-c2ccc(N3CCN(CCO)CC3)c([N+](=O)[O-])c2)c2ccccc2c1=O	6	82*	1	-3	2	-3	-1	-7	89*
Cn1cc(-c2ccccc2C(=O)O)c(=O)c2cc(Cl)ccc21	-2	13*	-3	0	15	-2	27*	0	18*
CCOC(=O)C1CCN(C(=O)c2cc3c(=O)n4ccccc4nc3s2)CC1	-29	1	4	-3	28	.	.	.	.
COC(=O)c1ccc(COc2ccccc2/C=N/Nc2cccc(C(=O)O)c2)cc1	-37	-2	24	-4	5	.	.	.	.
Cc1coc2c(C)c3oc(=O)c(CCC(=O)NCCCn4ccnc4)c(C)c3cc12	22	31*	-36	4	19	-2	-6	-12	36*
O=C(NC1CCN(C(=O)c2cccs2)CC1)c1ccccc1	-3	0	-4	-2	21	.	.	.	.
COc1ccc(C(=O)NC(=S)Nc2ccc(S(=O)(=O)Nc3cc(OC)nc(OC)n3)cc2)cc1	-35	-3	-2	-4	1	.	.	.	.
O=C(C1CC1)N1CCc2cc(S(=O)(=O)NCCCN3CCCCC3)ccc21	16	6	10	0	-2	.	.	.	.
CN(C)C(=O)CN1C(=O)NC2(CCc3ccccc32)C1=O (stereo not given)	-2	-3	5	-4	10	.	.	.	.
Cc1c(C)c2cc(Cl)c(OCC(=O)NC3CC(C)(C)NC(C)(C)C3)cc2oc1=O	9	16*	-6	-1	.	-3	3	-5	22*

Screening data: PubChem, several laboratories
